Measured values as given in ChEMBL document CHEMBL4308887, “Synthesis and biological evaluation of clovamide analogues with catechol functionality as potent Parkinson's disease agents in vitro and in vivo” (Bioorg Med Chem Lett, 2019).
pEC50: −log10 of the molar value. Calls of active or inactive are those of the source. The calls are words filed in the database; no cut-off is given here.

Columns and labels:
[1] = tested on: SH-SY5Y; assay: Protection against H2O2-induced apoptosis in human SH-SY5Y cells assessed as decrease in ratio of Bax/Bcl2 expression preincubated for 6 hrs followed by H2O2 addition and measured after 24 hrs by Western blot analysis; type: functional, cell-based
In short: (§1)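 Western blot of Bax, Bcl-2 and cleaved caspase-3 in SH-SY5Y after pretreatment (1, 10 μM) and 600 μM H₂O₂. β-actin internal standard; Bax/Bcl-2 ratio from densitometry. Mean ± S.E.M., three independent experiments.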

[2] = tested on: SH-SY5Y; assay: Protection against H2O2-induced oxidative stress in human SH-SY5Y cells assessed as reactive oxygen species level at 1 uM preincubated for 6 hrs followed by H2O2 addition and measured after 24 hrs by DHE dye based flow cytometry (reference value: 18.6%); type: functional
[3] = tested on: SH-SY5Y; assay: Protection against H2O2-induced apoptosis in human SH-SY5Y cells assessed as decrease in cleaved caspase3 expression preincubated for 6 hrs followed by H2O2 addition and measured after 24 hrs by Western blot analysis; type: functional, cell-based; in short: as §1
[4] = tested on: SH-SY5Y; assay: Neuroprotection against H2O2-induced toxicity in human SH-SY5Y cells assessed as decrease in LDH release preincubated for 6 hrs followed by H2O2 addition and measured after 24 hrs; type: functional, cell-based
In short: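 Cells pretreated with test agent (1 or 10 μM), then 600 μM H₂O₂; plasma membrane damage read as LDH leakage into medium (U/L). DMSO below 0.1% in all groups. Mean ± S.E.M. of three independent experiments.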

[5] = tested on: SH-SY5Y; assay: Induction of mitochondrial dysfunction in non-stimulated human SH-SY5Y cells assessed as mitochondrial membrane potential at 10 uM measured after 6 hrs by Rh123 staining based flow cytometry (reference value: 97.6 %); type: cell-based
[6] = tested on: SH-SY5Y; assay: Cytotoxicity against non-stimulated human SH-SY5Y cells assessed as effect on LDH release measured after 6 hrs; type: cell-based
[7] = tested on: Mus musculus; assay: (§2) Anti-parkinson's activity in MPTP-induced C57Bl/6 mouse model of Parkinson's disease assessed as decrease in cleaved caspase3 expression in substantia nigra at 10 to 20 mg/kg, ig pretreated for 10 days followed by MPTP challenge measured 10 days post MPTP addition by Western blot analysis; type: functional, organism-based
In short: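 Substantia nigra from MPTP mice. Bax, Bcl-2 and cleaved caspase-3 measured by western blot, with Bcl-2/Bax ratio by densitometry. Mean ± S.D., n = 6 mice/group.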

[8] = tested on: SH-SY5Y; assay: Protection against H2O2-induced mitochondrial dysfunction in human SH-SY5Y cells assessed as increase in mitochondrial membrane potential at 1 to 10 uM preincubated for 6 hrs followed by H2O2 addition and measured after 24 hrs by Rh123 staining based inverted microscopic analysis; type: functional, cell-based
In short: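 ΔΨm examined by inverted fluorescence microscopy and flow cytometry after pretreatment (1, 10 μM) and 600 μM H₂O₂. Reported as % of control. Mean ± S.E.M., three independent experiments.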

[9] = tested on: Mus musculus; assay: as §2, with “increase” for “decrease”, “tyrosine hydroxylase” for “cleaved caspase3”, “DAB staining based immunohistochemistry method” for “Western blot analysis”; type: functional, organism-based
In short: (§3)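 Tissue taken 10 days after MPTP injection from mice dosed orally with 1 (10 or 20 mg/kg). TH in SNpc and striatum by western blot, and by DAB immunostaining. Three of the mice per group analysed. Mean ± S.D., n = 6 mice/group.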

[10] = Induction of apoptosis in non-stimulated human SH-SY5Y cells assessed as viable cells at 10 uM measured after 6 hrs by Annexin V-FITC/propidium iodide staining based flow cytometry (reference value: 92.5%); type: cell-based; conditions: read-out: Activity
[11] = tested on: SH-SY5Y; assay: Protection against H2O2-induced oxidative stress in human SH-SY5Y cells assessed as reduction in MDA level preincubated for 6 hrs followed by H2O2 addition and measured after 24 hrs by thiobarbituric acid method; type: functional, cell-based
In short: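 Cellular SOD activity (units) and MDA content (μmol/g) measured in SH-SY5Y after pretreatment (1, 10 μM) and 600 μM H₂O₂. Mean ± S.E.M. of three independent experiments.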

[12] = Activation of PI3K/Akt/mTOR signaling in human SH-SY5Y cells assessed as up regulation of H2O2-induced HO-1 expression at 10 uM preincubated for 6 hrs followed by H2O2 addition and after 24 hrs by Western blot analysis (reference value: 181.53 +/- 24.67%); type: cell-based
In short: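 SH-SY5Y cells pretreated 6 h with 1 (1 or 10 μM), then exposed to 600 μM H₂O₂ for 24 h. HO-1 measured by western blot with densitometry and expressed as % of control. Mean ± S.E.M., three independent experiments.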

[13] = Activation of PI3K/Akt/mTOR signaling in human SH-SY5Y cells assessed as up regulation of H2O2-induced HO-1 expression at 10 uM preincubated for 6 hrs followed by H2O2 addition and after 24 hrs in presence of p38 MAPK inhibitor SB203580 by Western blot analysis; type: cell-based
In short: (§4)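 SH-SY5Y cells preincubated 1 h with one inhibitor: SB203580 10 μM, LY294002 5 μM, U0126 10 μM, SP600125 5 μM or rapamycin 100 nM. Then 1 (10 μM) for 6 h, then 600 μM H₂O₂. HO-1 measured by western blot and densitometry. Mean ± S.E.M., three independent experiments.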

[14] = Activation of PI3K/Akt/mTOR signaling in human SH-SY5Y cells assessed as up regulation of HO-1 expression at 0.1 uM after 24 hrs by Western blot analysis relative to control; type: cell-based
In short: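 HO-1 western blot in SH-SY5Y cells incubated 24 h with 1 at 0.1, 1 or 10 μM, without H₂O₂. Band densitometry expressed as % of control. Mean ± S.E.M. from three independent experiments.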

[15] = tested on: SH-SY5Y; assay: Induction of apoptosis in non-stimulated human SH-SY5Y cells assessed as late apoptotic cells at 10 uM measured after 6 hrs by Annexin V-FITC/propidium iodide staining based flow cytometry (reference value: 2.3%); type: cell-based
[16] = tested on: SH-SY5Y; assay: Neuroprotection against H2O2-induced cell death in human SH-SY5Y cells preincubated for 6 hrs followed by H2O2 addition and measured after 24 hrs by MTT assay; type: functional, cell-based
In short: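 Primary screen at 100 μM, then dose-response. SH-SY5Y cells pretreated, then exposed to 600 μM H₂O₂ (the level chosen from a 100–1000 μM, 24 h viability titration). EC₅₀ is the concentration giving 50% of maximal effect. N-acetyl-L-cysteine served as positive control. DMSO below 0.1%. Mean ± S.E.M. of three experiments.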

[17] = tested on: Mus musculus; assay: Anti-parkinson's activity in MPTP-induced C57Bl/6 mouse model of Parkinson's disease assessed as increase in tyrosine hydroxylase expression in substantia nigra at 10 to 20 mg/kg, ig pretreated for 10 days followed by MPTP challenge measured 10 days post MPTP addition by Western blot analysis; type: functional, organism-based; in short: as §3
[18] = Activation of PI3K/Akt/mTOR signaling in human SH-SY5Y cells assessed as up regulation of H2O2-induced HO-1 expression at 10 uM preincubated for 6 hrs followed by H2O2 addition and after 24 hrs in presence of PI3K/Akt/mTOR inhibitor rapamycin by Western blot analysis; type: cell-based; in short: as §4
[19] = tested on: SH-SY5Y; assay: Protection against H2O2-induced apoptosis in human SH-SY5Y cells assessed as viable cells at 1 uM preincubated for 6 hrs followed by H2O2 addition and measured after 24 hrs by Annexin V-FITC/propidium iodide staining based flow cytometry (reference value: 12.4%); type: functional; conditions: read-out: Activity

SMILES: COC(=O)[C@H](Cc1ccccc1)NC(=O)/C=C/c1ccc(O)c(O)c1 [N-CAFFEOYL-PHENYLALANINE METHYL ESTER]
- Activity [1]: Dose-dependent effect
- Activity [2]: 14%
- Activity [3]: Dose-dependent effect
- Activity [4]: Dose-dependent effect
- Activity [5]: 98.1%
- Activity [6]: Non-Toxic
- Activity [7]: Active
- Activity [8]: Active
- Activity [9]: Active
- viability at 6 h, 10 µM [10]: 94.8%
- Activity [11]: Dose-dependent effect
- Activity [12]: 325%
- Activity [13]: Active
- Activity [14]: 111%
- Activity [15]: 2.7%
- pEC50 [16]: 5.37
- Activity [17]: Active
- Activity [18]: inactive
- viability at 1 µM [19]: 72%
